# ChEMBL document CHEMBL3272081, “Oxytocin analogues with combined high smooth muscle and negligible antidiuretic activities. Investigation of position 7 in neurohypophyseal hormones” (J Med Chem, 1976)
# Active and inactive are the calls of the source. The rule behind the calls is not given here. Bridge positions count the residues as written; N and C are the ends. Square brackets hold non-standard residues; d marks the D form. Peptide text beside a SMILES is read from it. Mpa = O=C(O)CCS
# Key:
# [1] = species on record: Rattus norvegicus; assay: Pressor activity in rat; format: functional
# Method in brief: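 Anesthetized male rats, per the U.S. Pharmacopeia. Potency is estimated by matches, with the USP posterior pituitary standard always injected before the analogue. Before each analogue dose, several standard doses are confirmed to give reproducible, unattenuated responses. Reported as USP U/mg ± SEM, five animals.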
# [2] = test system: Gallus gallus; assay: Induction of vasodepressor activity in conscious chicken; format: functional
# [3] = target: T1, Oxytocin receptor (Rattus norvegicus) (UniProt P70536); assay: Activity at rat oxytocin receptor in rat uterus assessed as uterotonic activity; format: tissue-based
# T1 sequence (whole entry): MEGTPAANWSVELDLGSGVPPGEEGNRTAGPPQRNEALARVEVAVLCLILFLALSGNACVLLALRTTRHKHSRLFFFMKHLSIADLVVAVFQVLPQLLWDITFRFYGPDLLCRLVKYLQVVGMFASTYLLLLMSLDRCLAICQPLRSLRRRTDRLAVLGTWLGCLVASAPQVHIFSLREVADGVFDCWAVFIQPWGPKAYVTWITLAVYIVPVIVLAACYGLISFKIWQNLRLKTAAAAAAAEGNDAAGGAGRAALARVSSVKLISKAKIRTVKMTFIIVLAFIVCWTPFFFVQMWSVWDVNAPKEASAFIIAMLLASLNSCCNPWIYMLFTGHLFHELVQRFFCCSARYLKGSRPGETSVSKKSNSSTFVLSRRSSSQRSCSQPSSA
# Method in brief: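 Isolated uterine horns from virgin rats in natural estrus, Holton method as modified by Munsick, bathed in Mg²⁺-free van Dyke–Hastings solution. Specific activity is derived against the USP standard by a Schild four-point design or by matches. Expressed as USP U/mg ± SEM, with at least three animals per determination.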
# [4] = species on record: Rattus norvegicus; assay: Antidiuretic activity in rat; format: functional, Urine
# Method in brief: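 Anesthetized male rats, Jeffers et al. method as modified by Sawyer. Specific activity is obtained against the USP standard using a Schild four-point design or matches. Reported as USP U/mg ± SEM, five animals per determination.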
# [5] = species on record: Oryctolagus cuniculus; assay: Induction of oxytocic activity in rabbit assessed as milk ejection; format: functional
# [6] = target: T2, Oxytocin receptor (Homo sapiens) (UniProt P30559); assay: Activity at oxytocin receptor (unknown origin) assessed as oxytocic activity
# T2 sequence (whole entry): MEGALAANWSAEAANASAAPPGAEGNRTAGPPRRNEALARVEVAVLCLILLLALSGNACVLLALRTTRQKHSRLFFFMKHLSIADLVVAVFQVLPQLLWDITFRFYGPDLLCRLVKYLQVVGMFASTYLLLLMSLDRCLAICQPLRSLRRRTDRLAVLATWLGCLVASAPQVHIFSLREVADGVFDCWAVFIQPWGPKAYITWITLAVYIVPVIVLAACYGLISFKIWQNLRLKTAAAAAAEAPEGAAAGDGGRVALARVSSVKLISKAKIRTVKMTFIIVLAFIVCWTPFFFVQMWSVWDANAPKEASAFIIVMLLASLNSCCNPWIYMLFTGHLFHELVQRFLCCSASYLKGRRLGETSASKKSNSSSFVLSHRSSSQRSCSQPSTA
# [7] = test system: Rattus norvegicus; assay: Induction of vasodepressor activity in anesthetized male rat at 0.5 mg
# [8] = Drug metabolism in rat uterine homogenate assessed as compound inactivation after 60 mins; format: ADME, tissue-based, Uterus; settings: read-out: Drug metabolism
# [9] = Drug metabolism in rat uterine homogenate assessed as compound inactivation after 30 mins; format: ADME, tissue-based, Uterus; settings: read-out: Drug metabolism
# [10] = species on record: Rattus norvegicus; assay: Pressor activity in rat after 45 mins; format: functional, organism-based
Activity [3],Activity [6],metabolised at 1 h [8],metabolised at 0.5 h [9],Structure (SMILES),Activity [1],Activity [2],Activity [4],Activity [5],Activity [7],Activity [10]
803 USP-U/mg,,,,CC[C@H](C)[C@@H]1NC(=O)[C@H](Cc2ccc(O)cc2)NC(=O)CCSSC[C@@H](C(=O)N2CCC[C@H]2C(=O)N[C@@H](CC(C)C)C(=O)NCC(N)=O)NC(=O)[C@H](CC(N)=O)NC(=O)[C@H](CCC(N)=O)NC1=O,1.44 USP-U/mg,975 USP-U/mg,19 USP-U/mg,541 USP-U/mg,,
22 USP-U/mg,,,,CC[C@H](C)[C@@H]1NC(=O)[C@H](Cc2ccc(O)cc2)NC(=O)[C@@H](N)CSSC[C@@H](C(=O)N[C@@H](C)C(=O)N[C@@H](CC(C)C)C(=O)NCC(N)=O)NC(=O)[C@H](CC(N)=O)NC(=O)[C@H](CCC(N)=O)NC1=O (H-CYIQNCALG-NH2; disulfide 1-6),0.4 USP-U/mg,4.8 USP-U/mg,0.08 USP-U/mg,,,
65 USP-U/mg,68 U/mg,,,CC[C@H](C)[C@@H]1NC(=O)[C@H](Cc2ccc(O)cc2)NC(=O)[C@@H](N)CSSC[C@@H](C(=O)NCC(=O)N[C@@H](CC(C)C)C(=O)NCC(N)=O)NC(=O)[C@H](CC(N)=O)NC(=O)[C@H](CCC(N)=O)NC1=O (H-CYIQNCGLG-NH2; disulfide 1-6),0.3 USP-U/mg,5.3 USP-U/mg,<=0.01 USP-U/mg,224 USP-U/mg,25 mmHg,
123 USP-U/mg,,,,CC[C@H](C)[C@@H]1NC(=O)[C@H](Cc2ccc(O)cc2)NC(=O)CCSSC[C@@H](C(=O)N[C@@H](C)C(=O)N[C@@H](CC(C)C)C(=O)NCC(N)=O)NC(=O)[C@H](CC(N)=O)NC(=O)[C@H](CCC(N)=O)NC1=O ([Mpa]YIQNCALG-NH2; disulfide 1-6),0.5 USP-U/mg,9.8 USP-U/mg,0.17 USP-U/mg,,,
355 USP-U/mg,,30%,3%,CC[C@H](C)[C@@H]1NC(=O)[C@H](Cc2ccc(O)cc2)NC(=O)CCSSC[C@@H](C(=O)NCC(=O)N[C@@H](CC(C)C)C(=O)NCC(N)=O)NC(=O)[C@H](CC(N)=O)NC(=O)[C@H](CCC(N)=O)NC1=O ([Mpa]YIQNCGLG-NH2; disulfide 1-6),0.5 USP-U/mg,17 USP-U/mg,0.062 USP-U/mg,,,
546 USP-U/mg,,,,CC[C@H](C)[C@@H]1NC(=O)[C@H](Cc2ccc(O)cc2)NC(=O)[C@@H](N)CSSC[C@@H](C(=O)N2CCC[C@H]2C(=O)N[C@@H](CC(C)C)C(=O)NCC(N)=O)NC(=O)[C@H](CC(N)=O)NC(=O)[C@H](CCC(N)=O)NC1=O [OXYTOCIN],3.1 USP-U/mg,507 USP-U/mg,2.7 USP-U/mg,440 USP-U/mg,,Active
